From ChEMBL document CHEMBL4043304, “Synthesis and Evaluation of Hydrogen Peroxide Sensitive Prodrugs of Methotrexate and Aminopterin for the Treatment of Rheumatoid Arthritis” (J Med Chem, 2018)
≈ marks a conversion by molar mass, not a printed value. Calls of active or inactive are those of the source. The calls are words filed in the database; no cut-off is given here.

Key:
[1] = Prodrug activation in DMSO/PBS mixture assessed as formation of Dimethyl (4-(((2,4-Diaminopteridin-6-yl)methyl)(methyl)amino)-benzoyl)-L-glutamate at 50 uM after <3 hrs in presence of 0.5 mM H2O2 by RP-UPLC-MS method
In short: (§1)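 50 µM prodrug in 30% DMSO/PBS pH 7.4 at 37 °C with diclofenac internal standard. Started with H2O2 at 0.5 mM final. Sampled 5 min to 4 h (some compounds to 48 h). RP-UPLC-UV at 306 nm. No-H2O2 control run in parallel. Triplicate.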

[2] = tested on: MCF7; assay: Cytotoxicity against human MCF7 cells assessed as decrease in cell viability after 48 hrs by MTS assay; format: functional, cell-based
In short: (§2)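 MCF-7 (DMEM) or NCI-H460 (RPMI), 10% FBS, seeded at 10^4 or 7×10^3 cells/well respectively and attached for 24 h. Exposed to serial compound concentrations for 48 h, then MTS read at 490 nm. DMSO ≤0.4% matched controls. Triplicate. IC50 by non-linear regression.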

[3] = tested on: Mus musculus; assay: Antiarthritic activity in collagen-induced DBA/1J mouse arthritis model assessed as decrease in incidence of arthritis at 7 mg/kg, ip administered daily for 2 weeks starting on day 27 post first immunization measured thrice per week during compound dosing relative to control; format: functional, organism-based
In short: (§3)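 Male DBA/1J mice (8–9 wk, n = 8/group). Arthritis induced by intradermal tail-base immunization with 100 µg chicken type-II collagen in CFA on day −1, with a 50 µg boost on day 21. Daily i.p. dosing in 2% DMSO/PBS for 14 days from day 27. Blinded scoring three times weekly, 0–15 per limb (max 60). Vehicle group as control. Mann-Whitney test.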

[4] = tested on: NCI-H460; assay: Cytotoxicity against human NCI-H460 cells assessed as decrease in cell viability after 48 hrs by MTS assay; format: functional, cell-based; in short: as §2
[5] = tested on: Mus musculus; assay: Antiarthritic activity in collagen-induced DBA/1J mouse arthritis model assessed as reduction of macroscopic score at 7 mg/kg, ip administered daily for 2 weeks starting on day 27 post first immunization measured thrice per week during compound dosing relative to control; format: functional, organism-based; in short: as §3
[6] = tested on: Mus musculus; assay: Toxicity in collagen-induced DBA/1J mouse arthritis model assessed as decrease in body weight at 7 mg/kg, ip administered daily for 2 weeks starting on day 27 post first immunization measured thrice per week during compound dosing; format: organism-based; details: in vivo, 336 h
In short: (§4)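 CIA in male DBA/1J mice (8–9 wk, n = 8/group) from chicken type-II collagen/CFA immunization (day −1, boost day 21). Daily i.p. dosing in 2% DMSO/PBS for 14 days starting day 27. Body weight recorded three times weekly as a general-health indicator, compared with vehicle. Data are mean ± SEM.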

[7] = Kinetic solubility of the compound in DMSO/PBS mixture after 20 hrs by RP-UPLC-UV method; format: physicochemical; details: read-out: Kinetic_solubility
In short: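 100 µM compound in 1% DMSO/PBS pH 7.4, shaken 20 h at 37 °C. Centrifuged to remove insoluble material; supernatant quantified by RP-UPLC-UV at 306 nm. Triplicate.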

[8] = tested on: NCI-H460; assay: Cytotoxicity against human NCI-H460 cells assessed as decrease in cell viability preincubated with H2O2 for 24 hrs followed by cell addition measured after 48 hrs by MTS assay; format: functional, cell-based
In short: (§5)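 Compound pre-activated at 125 µM with 1.25 mM H2O2 in DMSO:PBS 1:1, 24 h at 21 °C. Then added to MCF-7 or NCI-H460 cells (24 h attached) for 48 h. Final H2O2 <10 µM. MTS read at 490 nm. Triplicate. IC50 by non-linear regression.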

[9] = Intrinsic clearance in CD1 mouse liver microsomes at 10 uM after 5 to 240 mins by RP-UPLC-UV method; format: ADME, microsome; details: read-out: CLH
In short: (§6)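 Pooled male liver microsomes (human, or CD-1 mouse) in PBS at 37 °C with 10 µM compound. Reaction started with NADPH. Aliquots taken 0–60 min (mouse also 120 and 240 min) and quenched with cold MeCN/diclofenac. Read by RP-UPLC-UV, ln[C] vs time, first order. No-NADPH control run; verapamil (human) or diphenhydramine (mouse) as reference.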

[10] = Half life in PBS/DMSO mixture at pH 7.4 by RP-UPLC-UV method; format: physicochemical
[11] = Metabolic stability in human plasma at 20 uM after 24 hrs by RP-UPLC-UV method; format: ADME, cell-free; details: read-out: Stability
In short: (§7)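 Reconstituted lyophilized human or mouse plasma mixed about 1:1 with PBS and pre-warmed to 37 °C. Compound added to 20 µM final. […] Procaine (human) and diltiazem (mouse) as controls.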

[12] = tested on: Mus musculus; assay: Antiarthritic activity in collagen-induced DBA/1J mouse arthritis model assessed as reduction of macroscopic score at 9.7 mg/kg, ip administered daily for 2 weeks starting on day 27 post first immunization measured thrice per week during compound dosing relative to control; format: functional, organism-based; in short: as §3
[13] = Half life in SIF by RP-UPLC-UV method; format: physicochemical
In short: (§8)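 SGF or SIF (SIF adjusted to pH 7.5) dosed from a 10 mM DMSO stock. Incubated at 37 °C and sampled at 0, 1, 2, 4 and 24 h. Run in triplicate.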

[14] = Chemical stability in PBS/DMSO mixture at pH 7.4 after 24 hrs by RP-UPLC-UV method; format: physicochemical; details: read-out: Stability
[15] = Half life in human plasma at 20 uM by RP-UPLC-UV method; format: ADME, cell-free; in short: as §7
[16] = Intrinsic clearance in human liver microsomes at 10 uM after 5 to 60 mins by RP-UPLC-UV method; format: ADME, microsome; details: read-out: CLH; in short: as §6
[17] = tested on: Mus musculus; assay: Toxicity in collagen-induced DBA/1J mouse arthritis model assessed as decrease in body weight at 9.7 mg/kg, ip administered daily for 2 weeks starting on day 27 post first immunization measured thrice per week during compound dosing; format: organism-based; details: in vivo, 336 h; in short: as §4
[18] = Prodrug activation in DMSO/PBS mixture assessed as formation of methotrexate at 100 uM after 24 hrs in presence of 0.25 to 10 mM H2O2 by RP-UPLC-MS method
In short: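 Prodrug from 1 mM DMSO stock in PBS pH 7.4 with diclofenac internal standard. Started with H2O2 solutions of 10, 5, 1, 0.5 or 0.25 mM (stock concentrations). Incubated at 37 °C and sampled 5 min to 24 h (48 h for some). RP-UPLC-UV at 306 nm. PBS-only control run. Triplicate.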

[19] = Half life in mouse plasma at 20 uM by RP-UPLC-UV method; format: ADME, cell-free; in short: as §7
[20] = tested on: MCF7; assay: Cytotoxicity against human MCF7 cells assessed as decrease in cell viability preincubated with H2O2 for 24 hrs followed by cell addition measured after 48 hrs by MTS assay; format: functional, cell-based; in short: as §5
[21] = Half life in SGF by RP-UPLC-UV method; format: physicochemical; in short: as §8
[22] = Prodrug activation in DMSO/PBS mixture assessed as formation of methotrexate at 50 uM after <3 hrs in presence of 0.5 mM H2O2 by RP-UPLC-MS method; in short: as §1
[23] = tested on: Mus musculus; assay: Antiarthritic activity in collagen-induced DBA/1J mouse arthritis model assessed as decrease in incidence of arthritis at 9.7 mg/kg, ip administered daily for 2 weeks starting on day 27 post first immunization measured thrice per week during compound dosing relative to control; format: functional, organism-based; in short: as §3
[24] = Metabolic stability in mouse plasma at 20 uM after 8 hrs by RP-UPLC-UV method; format: ADME, cell-free; details: read-out: Stability; in short: as §7

COC(=O)CC[C@H](NC(=O)c1ccc(N(C)Cc2cnc3nc(N)nc(NC(=O)OCc4ccc(B(O)O)c(C)c4)c3n2)cc1)C(=O)OC
Drug metabolism [1]: > 95%

CN(Cc1cnc2nc(N)nc(N)c2n1)c1ccc(C(=O)N[C@@H](CCC(=O)O)C(=O)O)cc1 [METHOTREXATE]
Activity [2]: Active | Activity [3]: Active | Activity [4]: Active | Activity [5]: Active | Activity [6]: Toxic | solubility kinetic at 20 h [7]: 2140 µM (≈ 971 µg/mL)

COC(=O)CC[C@H](NC(=O)c1ccc(N(C)Cc2cnc3nc(N)nc(NC(=O)OCc4ccc(B(O)O)cc4)c3n2)cc1)C(=O)OC
Drug metabolism [1]: > 95% | solubility kinetic at 20 h [7]: 3 µM (≈ 1.98 µg/mL)

CN(Cc1cnc2nc(N)nc(NC(=O)OCc3ccc(B(O)O)cc3)c2n1)c1ccc(C(=O)N[C@@H](CCC(=O)O)C(=O)O)cc1
Activity [2]: inactive | Activity [8]: Active | microsomal CLint at 10 µM [9]: 6.4 µL/min/mg | half-life [10]: 238 h | remaining at 24 h, 20 µM [11]: 70% | Activity [12]: Active | half-life [13]: 239 h | remaining at 24 h [14]: > 90% | half-life at 20 µM [15]: 70 h | Activity [4]: inactive | microsomal CLint at 10 µM [16]: 2.2 µL/min/mg | Activity [17]: Non-Toxic | Drug metabolism [18]: Metabolite detected | half-life at 20 µM [19]: 17 h | Activity [20]: Active | half-life [21]: 8 h | solubility kinetic at 20 h [7]: 87 µM (≈ 55 µg/mL) | Drug metabolism [22]: Metabolite detected | Activity [23]: Active | remaining at 8 h, 20 µM [24]: 62%
